Test results from ChEMBL document CHEMBL2177002, “Antifungal spectrum, in vivo efficacy, and structure-activity relationship of ilicicolin h” (ACS Med Chem Lett, 2012).
≈ marks a conversion by molar mass, not a printed value. Calls of active or inactive are those of the source. The rule behind the calls is not given here.

Experiments:
Candida albicans [1] = experiment: Antifungal activity against Candida albicans MY 1055 infected in DBA/2 mouse assessed as reduction in kidney fungal burden at 25 to 50 mg/kg, iv tid after 24 hrs; assay type: functional, organism-based
In short: (§1)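 Abbreviated 24 h version of the disseminated C. albicans kidney-burden model in mice. Dosing intravenous, thrice daily, at total doses of 50 or 25 mg/kg/day. Kidney burden compared with controls by Excel t test (p < 0.05). ED90 expressed as mg/kg/day.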

Cryptococcus neoformans [2] = experiment: Antifungal activity against Cryptococcus neoformans MY 2061 infected in DBA/2 mouse assessed as reduction in spleen fungal burden at 50 mg/kg, po bid; assay type: functional, organism-based; parameters: dose 50 mg/kg
In short: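 Mice with disseminated C. neoformans MY2061 infection (8 × 10⁵ cfu/mouse). Dosed twice daily at 100 or 50 mg/kg, oral or intraperitoneal, in 5% aqueous DMSO. Spleen burden measured as log cfu/g of spleen and compared by Excel t test (p < 0.05).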

[3] = Inhibition of Saccharomyces cerevisiae MY 2141 NADH:cytochrome c oxidoreductase
[4] = Inhibition of Saccharomyces cerevisiae MY 2141 electron transport protein complex 2/3 using succinate as substrate assessed as decrease in oxygen consumption measured for 3 mins
[5] = Inhibition of ubiquinol:cytochrome c reductase in presence of 50% mouse plasma; assay type: cell-free
In short: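 Cytochrome c reductase assay run with mouse plasma added at increasing percentages, up to 50%, to gauge the effect of plasma protein binding on inhibition.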

Candida albicans [6] = experiment: Ratio of MIC for Candida albicans 9 harboring cytochrome b G37D mutant to MIC for wild type Candida albicans; assay type: functional
Candida albicans [7] = experiment: Antifungal activity against Candida albicans MY 1055 infected in DBA/2 mouse assessed as reduction in kidney fungal burden administered as iv tid after 24 hrs; assay type: functional; conditions: MY 1055, Kidney; in short: as §1
Candida albicans [8] = experiment: Ratio of MIC for Candida albicans 5 harboring cytochrome b G37S mutant to MIC for wild type Candida albicans; assay type: functional
Candida parapsilosis = experiment: Antifungal activity against Candida parapsilosis ATCC 22019 after 24 hrs by NCCLS broth microdilution method; assay type: functional; conditions: Lodderomyces parapsilosis, ATCC 22019, 24 h
Candida tropicalis = experiment: Antifungal activity against Candida tropicalis MY 1012 after 40 hrs by NCCLS broth microdilution method; assay type: functional; conditions: MY 1012, 40 h
[9] = Inhibition of rat liver NADH:cytochrome c oxidoreductase
Candida albicans [10] = experiment: Ratio of MIC for Candida albicans 13 harboring cytochrome b G37C mutant to MIC for wild type Candida albicans; assay type: functional
[11] = Inhibition of rhesus monkey liver NADH:cytochrome c oxidoreductase; parameters: species or system Macaca mulatta
[12] = Half life in mouse; assay type: ADME, organism-based; conditions: in vivo
Candida albicans [13] = experiment: Antifungal activity against Candida albicans MY 1055 assessed as inhibition of whole cell oxygen consumption at 0.003 ug/mL after 15 mins; assay type: functional; conditions: MY 1055, 0.25 h
Cryptococcus neoformans [14] = experiment: Antifungal activity against Cryptococcus neoformans MY 2061 after 40 hrs by NCCLS broth microdilution method; assay type: functional; conditions: MY 2061, 40 h
Candida albicans [15] = experiment: Ratio of MIC for Candida albicans 1 harboring cytochrome b G37C mutant to MIC for wild type Candida albicans; assay type: functional
Candida albicans [16] = experiment: Ratio of MIC for Candida albicans 12 harboring cytochrome b Q22E mutant to MIC for wild type Candida albicans; assay type: functional

Question: Which Activity (Candida albicans [1]) does the source give for `C/C=C/[C@@H]1[C@H]2C[C@@H](C)CC[C@@H]2C(C)=C[C@H]1C(=O)c1c(O)c(-c2ccc(O)cc2)c[nH]c1=O` [ILICICOLIN H] here?
Answer: Active

Question: And the Activity (Cryptococcus neoformans [2])?
Answer: Active

Question: What about the IC50 [3] of the same compound?
Answer: 2.31 nM

Question: And the IC50 [4]?
Answer: 1 µg/mL (≈ 2.31 µM)

Question: What about the inhibition [5] of the same compound?
Answer: inactive

Question: What about the Ratio (Candida albicans [6]) of the same compound?
Answer: 250

Question: What about the ED90 (Candida albicans [7]) of the same compound?
Answer: 22.3 mg/kg/day

Question: And the Ratio (Candida albicans [8])?
Answer: 250

Question: What about the MIC (Candida parapsilosis) of the same compound?
Answer: 0.01 µg/mL (≈ 0.0231 µM)

Question: And the MIC (Candida tropicalis)?
Answer: 0.01 µg/mL (≈ 0.0231 µM)

Question: And the IC50 [9]?
Answer: 1.5 µg/mL (≈ 3.46 µM)

Question: And the Ratio (Candida albicans [10])?
Answer: 250

Question: What about the IC50 [11] of the same compound?
Answer: 0.5 µg/mL (≈ 1.15 µM)

Question: What about the half-life [12] of the same compound?
Answer: 2.5 h

Question: And the inhibition at 0.003 µg/mL (Candida albicans [13])?
Answer: 100%

Question: And the MIC (Cryptococcus neoformans [14])?
Answer: 0.1 µg/mL (≈ 0.231 µM)

Question: What about the Ratio (Candida albicans [15]) of the same compound?
Answer: 250

Question: And the Ratio (Candida albicans [16])?
Answer: 250
